Reference: ChEMBL document CHEMBL1155242, “Radiolabeled 5-iodo-3'-O-(17beta-succinyl-5alpha-androstan-3-one)-2'-deoxyuridine and its 5'-monophosphate for imaging and therapy of androgen receptor-positive cancers: synthesis and biological evaluation” (J Med Chem, 2009)

Key:
[1] = Stability in mouse serum assessed as intact compound remaining at 10 to 20 uCi/mL after 10 mins by size-exclusion HPLC analysis; type: ADME, cell-free; details: read-out: Stability
In short: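 The compound was incubated in mouse serum, which lacks circulating SHBG. Aliquots were analysed on size-exclusion HPLC (TSK3000; phosphate/Na2SO4 buffer, pH 6.8, then an acetonitrile gradient). Extracts were analysed by C18 reversed-phase HPLC to measure intact compound remaining over time.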

[2] = Stability in rabbit serum assessed as half life at 10 to 20 uCi/mL by reversed phase HPLC analysis; type: ADME, cell-free, Oryctolagus cuniculus
In short: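 The compound was incubated with rabbit or human serum at ambient temperature, and aliquots were taken at 1, 5 and 24 h. Aliquots were run on size-exclusion HPLC (TSK3000; 0.1 M potassium phosphate/0.1 M Na2SO4, pH 6.8, then an acetonitrile gradient). Extracts were run on C18 reversed-phase HPLC (water/acetonitrile with 0.07% TFA). Half-lives came from a monoexponential fit.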

[3] = tested on: OVCAR-3; assay: Stability in human OVCAR-3 cells expressing androgen receptor assessed as half life at 0.1 uCi/mL by silica gel instant thin layer chromatography; type: ADME, cell-based
In short: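 Breakdown was followed with proliferating NIH:OVCAR-3 cells grown in complete RPMI-1640 medium. The distribution of radioactive products released into the culture medium (parent compound, 125IUdR and its 3′-succinate) was measured over time. Half-life was estimated from the time course.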

[4] = tested on: LNCaP; assay: Cellular uptake in proliferating human LNCAP cells expressing androgen receptor after 24 hrs by gamma counting; type: ADME, cell-based
In short: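 Proliferating LNCaP monolayers exposed 24 h to a range of radioligand concentrations; whole-cell uptake measured.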

[5] = Stability in human OVCAR-3 cells expressing androgen receptor assessed as half life at 0.01 to 5 uCi/mL by silica gel instant thin layer chromatography; type: ADME, cell-based
[6] = tested on: OVCAR-3; assay: Cytotoxicity against human OVCAR-3 cells expressing androgen receptor assessed as cell survival at 3 uCi/mL after 48 hrs; type: functional
In short: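 NIH:OVCAR-3 cells were grown for 48 h with the 125I-labelled compound, and survival was plotted against the extracellular concentration in μCi/mL.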

[7] = Biodistribution in uterus of athymic NCr mouse xenografted with human OVCAR-3 cells assessed per gram of tissue at 1.12 uCi, ip after 72 hrs by gamma counting; type: ADME, organism-based; details: in vivo
[8] = tested on: OVCAR-3; assay: Cellular uptake in human OVCAR-3 cells xenografted in athymic NCr mouse assessed per gram of cells at 180 uCi, ip administered 9 days after tumor implantation as six fractionated doses every 4 days measured after 12 days by gamma counting; type: ADME, organism-based; details: in vivo, 288 h
In short: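 Mice treated with one, three or six ip doses; nonadherent OVCAR-3 cells lavaged at necropsy, 12 days after last of six doses, and counted; %ID/g decay-corrected; DNA-bound fraction measured.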

[9] = Chemical stability in RPMI-1640 serum-free medium assessed as compound hydrolysis at 12.2 uCi after 24 hrs by HPLC analysis; type: physicochemical; details: read-out: Activity
[10] = Ratio of drug level in tumor to kidney in athymic NCr mouse xenografted with human OVCAR-3 cells at 180 uCi, ip administered 9 days after tumor implantation as six fractionated doses every 4 days measured after 24 hrs by gamma counting; type: ADME, organism-based; details: in vivo
[11] = Ratio of drug level in tumor to spleen in athymic NCr mouse xenografted with human OVCAR-3 cells at 180 uCi, ip administered 9 days after tumor implantation as six fractionated doses every 4 days measured after 24 hrs by gamma counting; type: ADME, organism-based; details: in vivo
[12] = Ratio of drug level in tumor to spleen in athymic NCr mouse xenografted with human OVCAR-3 cells at 180 uCi, ip administered 9 days after tumor implantation as six fractionated doses every 4 days measured after 48 hrs by gamma counting; type: ADME, organism-based; details: in vivo
[13] = Ratio of drug level in tumor to liver in athymic NCr mouse xenografted with human OVCAR-3 cells at 180 uCi, ip administered 9 days after tumor implantation as six fractionated doses every 4 days measured after 72 hrs by gamma counting; type: ADME, organism-based; details: in vivo
[14] = target: T1, Sex hormone-binding globulin (Oryctolagus cuniculus, UniProt P15196); assay: Binding affinity to rabbit sex hormone binding globulin at 20 uCi after 60 mins by size-exclusion HPLC analysis; type: ADME; details: 1 h
T1 sequence (P15196 whole entry): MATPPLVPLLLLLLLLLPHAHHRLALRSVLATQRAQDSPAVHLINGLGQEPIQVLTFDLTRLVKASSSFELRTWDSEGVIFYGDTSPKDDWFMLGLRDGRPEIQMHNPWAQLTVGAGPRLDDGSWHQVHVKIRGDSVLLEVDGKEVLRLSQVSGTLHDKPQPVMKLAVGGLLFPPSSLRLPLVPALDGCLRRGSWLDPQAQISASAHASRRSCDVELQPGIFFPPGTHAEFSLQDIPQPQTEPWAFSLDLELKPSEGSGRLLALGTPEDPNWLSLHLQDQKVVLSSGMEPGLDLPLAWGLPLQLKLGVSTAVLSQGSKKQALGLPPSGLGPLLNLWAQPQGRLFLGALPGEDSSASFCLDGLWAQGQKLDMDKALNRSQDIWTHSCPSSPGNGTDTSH
In short: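 Radioligand incubated 60 min with purified human SHBG or with human, rabbit or mouse serum. Size-exclusion HPLC (TSK3000): 0.1 M potassium phosphate/0.1 M Na2SO4 1:1 pH 6.8 for 20 min, then 0–40% CH3CN over 20 min, held 30 min, 0.7 mL/min.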

[15] = target: Albumin (Mus musculus, UniProt P07724); assay: Binding affinity to mouse serum albumin at 20 uCi after 60 mins by size-exclusion HPLC analysis; type: ADME; details: isolated protein, 1 h
Sequence of Albumin (P07724 whole entry): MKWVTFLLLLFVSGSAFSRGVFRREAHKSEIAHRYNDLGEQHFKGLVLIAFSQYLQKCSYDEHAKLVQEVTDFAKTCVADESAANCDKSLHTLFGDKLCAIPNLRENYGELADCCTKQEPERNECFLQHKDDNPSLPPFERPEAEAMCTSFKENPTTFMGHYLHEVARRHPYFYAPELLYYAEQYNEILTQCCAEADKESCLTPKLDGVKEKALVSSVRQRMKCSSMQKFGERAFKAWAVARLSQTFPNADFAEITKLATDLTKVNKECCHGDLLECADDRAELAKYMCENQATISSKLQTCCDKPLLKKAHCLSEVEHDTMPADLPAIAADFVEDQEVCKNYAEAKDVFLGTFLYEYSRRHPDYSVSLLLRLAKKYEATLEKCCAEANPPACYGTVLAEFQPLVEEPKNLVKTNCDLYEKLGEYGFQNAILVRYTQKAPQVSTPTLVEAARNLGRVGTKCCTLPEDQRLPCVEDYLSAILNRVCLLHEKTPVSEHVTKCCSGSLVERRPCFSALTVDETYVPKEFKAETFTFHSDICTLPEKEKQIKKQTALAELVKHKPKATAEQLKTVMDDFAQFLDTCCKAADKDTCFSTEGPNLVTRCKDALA

[16] = target: T2, Sex hormone-binding globulin (Homo sapiens, UniProt P04278); assay: Binding affinity to human sex hormone binding globulin at 20 uCi after 60 mins by reversed phase HPLC analysis; type: ADME; details: 1 h
T2 sequence (P04278 whole entry): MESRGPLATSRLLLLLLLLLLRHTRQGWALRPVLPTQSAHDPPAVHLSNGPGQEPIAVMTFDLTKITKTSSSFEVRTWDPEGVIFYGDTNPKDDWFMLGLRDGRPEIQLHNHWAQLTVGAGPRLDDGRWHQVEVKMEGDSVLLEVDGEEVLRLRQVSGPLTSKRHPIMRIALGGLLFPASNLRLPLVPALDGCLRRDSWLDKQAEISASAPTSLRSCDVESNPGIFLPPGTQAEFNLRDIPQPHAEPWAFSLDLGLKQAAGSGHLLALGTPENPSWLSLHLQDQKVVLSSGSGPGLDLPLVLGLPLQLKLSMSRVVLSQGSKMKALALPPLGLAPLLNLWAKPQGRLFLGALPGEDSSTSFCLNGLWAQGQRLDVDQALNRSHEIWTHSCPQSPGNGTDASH

[17] = tested on: Stomach; assay: Biodistribution in stomach of athymic NCr mouse xenografted with human OVCAR-3 cells assessed per gram of tissue at an average 39.5 uCi/dose, ip administered 9 days after tumor implantation as six fractionated doses every 4 days measured after 2 weeks of last dose by gamma counting; type: ADME, organism-based; details: in vivo, 336 h
In short: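 OVCAR-3-bearing and healthy athymic mice given fractionated ip doses on the six-dose every-4-days schedule; tissues, tumor and lavaged cells γ-counted at necropsy, %ID/g; DNA-bound 125I in cells measured as cpm/cell.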

`C[C@]12CCC(=O)C[C@@H]1CC[C@@H]1[C@@H]2CC[C@]2(C)[C@@H](OC(=O)CCC(=O)O[C@H]3C[C@H](n4cc([125I])c(=O)[nH]c4=O)O[C@@H]3CO)CC[C@@H]12` showed a remaining at 10 min [1] of less than 1.5%, a t1/2 [2] of 5.7 h and a t1/2 [3] of 3.2 h. The Drug uptake [4] was “Dose-dependent effect”, the half-life [5] was 60 days and the Survival [6] was 50%. It also gave a Drug uptake [7] of 1 %ID, a Drug uptake [8] of 0.5 %ID and a degraded at 24 h, 12.2 uCi [9] of 30%. For the same molecule, the Ratio [10] was 79.1, the Ratio [11] was 27.4 and the Ratio [12] was 24.8. For the same molecule, the Ratio [13] was 21.8.
For `C[C@]12CCC(=O)C[C@@H]1CC[C@@H]1[C@@H]2CC[C@]2(C)[C@@H](OC(=O)CCC(=O)O[C@H]3C[C@H](n4cc([125I])c(=O)[nH]c4=O)O[C@@H]3COP(=O)(O)O)CC[C@@H]12`, the Activity [14] was “Active”, the Activity [15] was “Active” and the Activity [16] was “Active”. The Drug uptake [17] was 0.009 %ID.
